This data set can be described thus: Toxicity liver stage against HepG2, at 10uM. The data set is classed as cell-based. More on the design: test concentration 10 uM, cell line HepG2-A16-CD81EGFP. The conditions noted are these: human, HepG2-A16-CD81EGFP cells; read-out: INHIBITION
The method, boiled down:
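Uninfected HepG2-A16-CD81EGFP cells, 3 × 10^3 per well, 1536-well, plated on prespotted compound at 10 μM final, parasite-free screening media added to match infected plates; puromycin 10 μM positive, DMSO 0.5% negative; run in parallel with 48 h PbLuc assay at 37 °C, 5% CO2; viability by CellTiter-Glo luminescence, normalized to controls.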
Take `c1coc(-c2noc(CN3CCc4c(ncn4C4CC4)C3)n2)c1`: the cytotoxicity at 10 µM is -8.12%. In the case of `N#Cc1cccc(C(=O)N2CC(c3nc(-c4cccnc4)no3)C2)c1`, the cytotoxicity at 10 µM was -6.03%. To `Cc1nn(C)c2nc(NCCCN3CCCC(CO)C3)sc12` (stereo unspecified) belongs -14.2%; to `Cc1ccc(CN2CCc3[nH]nc(C(=O)N4CCNC(=O)C4)c3C2)s1`, 12%. With `COC(=O)c1cccc(CN(C)Cc2ncnn2C)c1C#N`, the cytotoxicity at 10 µM is -4.23%. With `c1ccc2oc(CCCN3CCOC(Cn4cccn4)C3)nc2c1` (stereo unspecified), the cytotoxicity at 10 µM worked out at 0.987%. As for `COCCN(C)C(=O)c1nc2c(s1)CCCN2C`, the cytotoxicity at 10 µM is -143%. Under `CC(C)(C)C(=O)NS(=O)(=O)c1ccc(C#N)c(C(F)(F)F)c1` stands 1.38%. To `CC(C)N(C)S(=O)(=O)N(C)Cc1cnn(Cc2ccccc2)c1` belongs 7.01%; to `CN1CCN(C)C2(CCN(C(=O)CC(F)(F)F)CC2)C1=O`, 1.24%.

Regarding `O=C([C@H]1C[C@H]2OCC[C@H]2N(C(=O)c2ccccn2)C1)N1CCCCO1`, the cytotoxicity at 10 µM was 13.1%. Under `Cc1nc(CN2CCCC(NCCOc3ccccc3C#N)C2)no1` (stereo unspecified) stands -1.13%.

With `Cc1ocnc1C(=O)N1CCC2(CC1)c1nc[nH]c1CCN2CC(C)C`, the cytotoxicity at 10 µM was -11.4%. To `Cc1cc(C)n(CC2CN(CC(=O)Nc3ccncc3)CCO2)n1` (stereo unspecified) belongs -3.18%; to `O=C(C1CCOC1)N1C[C@H]2CN(Cc3cccnc3)C(=O)[C@H]2C1` (stereo partly specified), -108%; to `OCC1CCN(Cc2cc3c(cc2Br)OCCO3)CC1`, 6.84%.

Consider `CNCC(=O)N1CCCC1c1nc(C(C)C)no1` (stereo unspecified), for which the cytotoxicity at 10 µM is 0.983%. Under `CN(C)C(=O)c1cccnc1N1CCOC(c2ccc(Cl)cc2)C1` (stereo unspecified) stands 9.39%; under `Cc1ncc2c(n1)CN(C(C(N)=O)c1ccc(F)cc1)CC2` (stereo unspecified), -1.01%; under `CC(CN1CCOCC1)NC(=O)Nc1cccnc1-n1cccn1` (stereo unspecified), -1.7%. Under `Fc1ccc(CN2CCCC(c3nnc(-c4cnccn4)o3)C2)cc1F` (stereo unspecified) stands -8.03%; under `Fc1ccccc1CO[C@@H]1C[C@H]2CN(c3ncccn3)CCN2C1`, 1.09%; under `CC(C)Cc1cc(CNC(=O)C2CCCN(Cc3ccco3)C2)no1` (stereo unspecified), 3.11%. To `Cc1cc(C[C@@H]2COC[C@H]2NCc2ccccc2C(F)(F)F)on1` belongs -6.15%; to `CC(CN1CC[C@@H]2CCCC[C@@H]2C1)n1cnc2ccccc21` (stereo partly specified), 7.16%. With `CCC(C)N(Cc1ccncc1)C(=O)CCC(=O)OC` (stereo unspecified), the cytotoxicity at 10 µM is -14.5%. To `CCN(C(=O)CCn1cccn1)C1CC1` belongs -6.16%; to `CNC(=O)c1noc(CN2CC[C@](C)(O)[C@H](C)C2)n1`, -37.5%; to `CCN(CC(=O)N(C)C)C(=O)c1cc(-c2cccc(Cl)c2)no1`, 6.17%. To `NC(=O)c1csc(N2CCCC(c3nc4ccccc4[nH]3)C2)n1` (stereo unspecified) belongs 8.5%. To `CC1c2ncc(COCC3CCCC3)n2CCN1S(=O)(=O)N(C)C` (stereo unspecified) belongs 14.6%; to `CC1CN(C(=O)CN(Cc2ccccc2Br)C2CC2)CCO1` (stereo unspecified), 2.38%; to `COCCN1CCN(CC(=O)N(C)Cc2ccc(C)o2)CC1C` (stereo unspecified), -127%. `CC(C)n1ncc2c1NC(=O)CC21C(=O)Nc2c(Cl)cc(Br)cc21` (stereo unspecified): the cytotoxicity at 10 µM was -5.15%. Take `COc1cc(CNC(=O)N(Cc2ccc(F)cc2F)C2CC2)ccn1`: the cytotoxicity at 10 µM was -9.17%.

Turning to `CN1CC(=O)N(c2ccsc2)CC12CCN(C(=O)Nc1ccccc1)C2` (stereo unspecified), the cytotoxicity at 10 µM was -78.7%. As for `CC(=O)N(C)Cc1ccc(OCc2cccs2)cc1`, the cytotoxicity at 10 µM worked out at 12.4%. Regarding `c1ccc(OC2COC3(CCN(Cc4ccccn4)CC3)C2)cc1` (stereo unspecified), the cytotoxicity at 10 µM was -69.2%.

As to `CCn1cc(Cl)c(C(=O)Nc2ccc3c(c2)C(C)(C)C(=O)N3C)n1`, the cytotoxicity at 10 µM was determined as 9.21%. To `OCCOCc1nnn2c1CN(c1ncccn1)CCC2` belongs -10.5%; to `COc1ccccc1C(=O)Nc1nc2c(s1)CN(S(=O)(=O)C1CC1)CC2`, -11.7%. Under `CCc1cnc(N2Cc3cnc(C(C)(C)C)nc3C2)nc1` stands 3.51%.

As for `CCNc1ccnc(N2Cc3cnc(CC(C)C)nc3C2)n1`, the cytotoxicity at 10 µM was 10.4%. To `CNC(=O)NC(=O)CNC(CC(F)(F)F)c1ccc(F)cc1` (stereo unspecified) belongs 7.69%; to `CCn1cnnc1CNC(=O)N1CCC(C(=O)NC)CC1`, 2.65%. Under `COCCN1CCc2ccc(=O)n(Cc3csc(C)n3)c2CC1` stands 4.68%; under `CC(C)OCCCN(Cc1ccncc1)Cc1cccc(F)c1`, -15.6%; under `COc1c(C2CCCN2C(=O)c2csc(C(C)C)n2)c(C)nn1C` (stereo unspecified), -8.26%.

`COCCCN1C(=O)CC[C@H]2CN(c3ccnc4ccccc34)CC[C@H]21`: the cytotoxicity at 10 µM was -3.63%. To `O=C(CN1CCOC(CNc2cccnn2)C1)NCc1ccccn1` (stereo unspecified) belongs -0.945%; to `CCN(CC)C(=O)C1CCC2(CCNCC2)CO1` (stereo unspecified), -146%; to `CC(C)(C)n1ncc2c(=O)[nH]c(N3CCN(CC(F)F)CC3)nc21`, -7.8%. To `O=C(CSc1ccccn1)NCc1ccc2c(c1)CCC(=O)N2` belongs 20%; to `Cc1ccc2c(c1)C1(CCNCC1)CC2N1CCOCC1` (stereo unspecified), -134%; to `COCCC(=O)N1C[C@@H](c2ccc(F)c(F)c2)[C@@]2(CCCC(=O)N2)C1`, -9.06%.

In the case of `COC(=O)c1ncccc1N1CCN(C(=O)CN2CCOCC2)CC1`, the cytotoxicity at 10 µM is 16.7%. To `CNC(=O)NC(=O)CCSCc1cc(F)cc2cccnc12` belongs -5.31%; to `CCn1nc(C)cc1C(=O)OCC1CC(=O)N(Cc2ccccc2)C1` (stereo unspecified), 6.68%; to `COc1ccc(NC(=O)CCNc2ncccn2)cn1`, -48.4%.

`CCc1nc(N)nc(N(C)Cc2nncn2CCOC)c1C`: the cytotoxicity at 10 µM was -6.41%. To `CN(Cc1ccon1)CC1CCOc2ccccc2C1` (stereo unspecified) belongs -6.95%. To `CC(CNC(=O)c1cc(N2CCNC2=O)ccc1F)c1ccccc1` (stereo unspecified) belongs -2.1%; to `CN1CCc2c(NC(=O)NCc3ccccc3Cl)cccc21`, 3.65%. Consider `O=C(c1ccccn1)C1CCCN(c2nccc(CCC(F)(F)F)n2)C1` (stereo unspecified), for which the cytotoxicity at 10 µM is -4.27%. To `O=C(c1ccc[nH]1)N1C[C@@H]2CC[C@H]1CN(c1ncccn1)C2` belongs -7.12%; to `CC(C)N1CCC(NCc2cccnc2N(C)Cc2ccccc2)CC1`, 21%; to `O=C(NC1CCCc2c1[nH]c1ccc(F)cc21)c1n[nH]c2c1CCC2` (stereo unspecified), 51.7%. In the case of `CCCN(C(=O)CN1CCn2c(nnc2C2CC2)C1)C1=CCCCC1`, the cytotoxicity at 10 µM was found to be 6.19%.

Take `Cc1cc(C)n(CC(C)NCc2nncn2C2CCCCC2)n1` (stereo unspecified): the cytotoxicity at 10 µM was -3.26%. Under `O=C(NCCN1CCOCC1)c1cc(COc2ccccc2F)[nH]n1` stands 13.1%; under `CCCC(NC(=O)c1cc(C2CC2)[nH]n1)c1nnc2ccccn12` (stereo unspecified), 0.11%.
